For one compound, EC50 results are on record in PubChem BioAssay AID623977 (Vanderbilt High Throughput Screening Facility, 2012).

The test has as its target G protein-activated inward rectifier potassium channel 2 (Homo sapiens) + G protein-activated inward rectifier potassium channel 1 (Homo sapiens) (UniProt P48051+P48549). Description: activation of GIRK1/2 current, electrophysiology – HEK-293 hGIRK1/2, whole-cell voltage clamp, Ba2+-sensitive current, orthogonal assay for GIRK activator project, confirmation (AID 623977). The settings on record: HEK-293 hGIRK1/2, whole-cell patch clamp current. In a few lines:
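Assay system: stable hGIRK1/2 HEK-293 cells / Medium: 20 mM K+ bath, pH 7.4, KCl pipette solution / Dosing: test compound diluted in 20 mM K+ bath solution / Timing: cells patched 24–72 h after plating / Technique: whole-cell patch clamp, -70 mV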

Sequence of G protein-activated inward rectifier potassium channel 2 (Homo sapiens) + G protein-activated inward rectifier potassium channel 1 (Homo sapiens) (P48051 whole entry, looked up): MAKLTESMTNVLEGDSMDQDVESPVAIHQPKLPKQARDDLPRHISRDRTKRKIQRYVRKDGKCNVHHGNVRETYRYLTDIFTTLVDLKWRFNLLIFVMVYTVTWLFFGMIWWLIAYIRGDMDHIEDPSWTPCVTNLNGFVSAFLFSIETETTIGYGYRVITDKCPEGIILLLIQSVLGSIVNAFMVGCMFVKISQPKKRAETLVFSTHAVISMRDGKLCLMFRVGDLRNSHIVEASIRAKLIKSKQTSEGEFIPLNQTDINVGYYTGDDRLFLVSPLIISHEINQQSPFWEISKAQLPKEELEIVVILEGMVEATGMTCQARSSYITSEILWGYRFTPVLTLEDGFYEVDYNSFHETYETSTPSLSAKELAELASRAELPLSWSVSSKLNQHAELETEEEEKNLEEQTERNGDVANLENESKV
Sequence of G protein-activated inward rectifier potassium channel 2 (Homo sapiens) + G protein-activated inward rectifier potassium channel 1 (Homo sapiens) (P48549 whole entry, looked up): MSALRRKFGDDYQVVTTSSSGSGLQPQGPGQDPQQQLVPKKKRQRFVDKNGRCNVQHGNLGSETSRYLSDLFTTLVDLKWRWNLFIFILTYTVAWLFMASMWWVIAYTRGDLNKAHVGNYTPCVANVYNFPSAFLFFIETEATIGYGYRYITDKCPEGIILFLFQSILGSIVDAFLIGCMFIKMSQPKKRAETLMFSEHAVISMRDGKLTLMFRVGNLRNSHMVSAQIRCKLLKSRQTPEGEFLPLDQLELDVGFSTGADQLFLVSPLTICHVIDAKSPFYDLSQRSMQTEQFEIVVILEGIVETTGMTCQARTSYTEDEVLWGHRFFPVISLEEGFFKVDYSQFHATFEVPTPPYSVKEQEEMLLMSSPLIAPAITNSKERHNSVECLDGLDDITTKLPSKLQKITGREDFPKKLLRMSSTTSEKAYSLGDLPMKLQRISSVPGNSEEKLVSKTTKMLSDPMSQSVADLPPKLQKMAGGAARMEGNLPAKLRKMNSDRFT

In the case of `Cc1cc(NC(=O)Nc2ccc(F)c(F)c2)n(-c2ccccc2)n1`, the EC50 (usually the concentration giving half of the maximal effect) was 0.0541 µM.
